The nature of series [1]: Half life in Sprague-Dawley rat at 0.2 mg/kg, iv by LC-MS/MS analysis. To be noted: in vivo.
The target in series [2] is Metabotropic glutamate receptor 7 (Homo sapiens) (UniProt Q14831). The experiment in a line: Positive allosteric modulation of mGlu7 receptor (unknown origin) assessed as potentiation of glutamate-induced response by cell-based assay. The method, boiled down: (§1)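 Selectivity counterscreen at the other mGlu subtypes using the standard fold-shift paradigm. Compound was tested at 10 μM against the glutamate concentration-response curve, and the shift of that curve was read.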

In series [3] the target is Metabotropic glutamate receptor 1 (Rattus norvegicus, UniProt P23385). In words: Positive allosteric modulation of rat mGlu1 receptor assessed as potentiation of glutamate-induced calcium mobiliztion by cell based assay. The format is functional. The method, boiled down:
(§2)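 Rat mGlu1 WT calcium mobilization concentration-response curves. EC50 and % Glu Max were derived from the curves.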

Series [4] addresses Metabotropic glutamate receptor 1 (Rattus norvegicus) (UniProt P23385). The experiment in a line: Positive allosteric modulation of rat mGlu1 receptor assessed as potentiation of glutamate-induced calcium mobiliztion by cell based assay relative to glutamate. The series is classed as functional. The method in brief: as §2
In series [5] the target is T1, Metabotropic glutamate receptor 1 (Homo sapiens, UniProt Q13255). In words: Positive allosteric modulation of human mGlu1 receptor in HEK293 cells assessed as potentiation of glutamate-induced calcium mobiliztion by Fluo-4AM dye based fluorescence analysis relative to glutamate. The series is classed as functional, cell-based.
Target sequence in this assay (Q13255 19-1194 limits assumed): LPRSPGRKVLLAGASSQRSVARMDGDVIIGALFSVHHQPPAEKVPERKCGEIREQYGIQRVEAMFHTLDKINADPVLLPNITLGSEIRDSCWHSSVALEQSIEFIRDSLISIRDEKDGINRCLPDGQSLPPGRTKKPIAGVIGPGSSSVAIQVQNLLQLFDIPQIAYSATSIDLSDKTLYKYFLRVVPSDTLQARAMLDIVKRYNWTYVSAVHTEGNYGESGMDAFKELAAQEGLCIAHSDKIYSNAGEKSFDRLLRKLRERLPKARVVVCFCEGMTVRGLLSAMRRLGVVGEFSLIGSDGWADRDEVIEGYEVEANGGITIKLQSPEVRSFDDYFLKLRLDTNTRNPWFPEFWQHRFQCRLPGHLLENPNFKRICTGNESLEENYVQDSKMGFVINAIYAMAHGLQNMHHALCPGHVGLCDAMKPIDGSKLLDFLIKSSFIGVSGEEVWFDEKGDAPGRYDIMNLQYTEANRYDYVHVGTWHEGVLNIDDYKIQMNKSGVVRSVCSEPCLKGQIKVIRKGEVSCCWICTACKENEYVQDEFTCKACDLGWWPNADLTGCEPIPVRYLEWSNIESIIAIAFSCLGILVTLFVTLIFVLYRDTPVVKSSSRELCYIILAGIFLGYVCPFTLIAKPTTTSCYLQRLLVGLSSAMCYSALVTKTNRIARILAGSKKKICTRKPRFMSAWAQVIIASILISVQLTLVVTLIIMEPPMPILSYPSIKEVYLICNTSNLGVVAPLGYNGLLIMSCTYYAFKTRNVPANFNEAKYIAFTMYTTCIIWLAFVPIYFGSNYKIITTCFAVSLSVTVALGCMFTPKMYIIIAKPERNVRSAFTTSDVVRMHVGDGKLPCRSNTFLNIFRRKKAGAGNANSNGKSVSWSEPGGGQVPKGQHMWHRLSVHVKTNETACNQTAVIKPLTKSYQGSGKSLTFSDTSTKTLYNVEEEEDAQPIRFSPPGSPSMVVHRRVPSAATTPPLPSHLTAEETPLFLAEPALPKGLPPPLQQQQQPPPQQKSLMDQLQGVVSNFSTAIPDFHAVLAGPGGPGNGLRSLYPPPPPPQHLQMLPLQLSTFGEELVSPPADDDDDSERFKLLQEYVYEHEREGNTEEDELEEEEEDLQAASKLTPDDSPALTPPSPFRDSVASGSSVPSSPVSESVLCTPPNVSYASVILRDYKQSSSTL
Series [6] deals with T2, Metabotropic glutamate receptor 4 (Homo sapiens, UniProt Q14833). In words: Positive allosteric modulation of human mGlu4 receptor assessed as potentiation of glutamate-induced calcium mobiliztion by cell based assay. The series is classed as functional.
Series [7] is described as follows: Mean residence time in Sprague-Dawley rat at 0.2 mg/kg, iv by LC-MS/MS analysis. The settings on record: in vivo.
Series [8] has as its target T2, Metabotropic glutamate receptor 4. The experiment in a line: Positive allosteric modulation of human mGlu4 receptor assessed as potentiation of glutamate-induced calcium mobiliztion by cell based assay relative to PHCCC.
In series [9] the test system is Plasma. The experiment in a line: Metabolic stability in rat plasma. The format is ADME, cell-free.
For series [10], the target named is Metabotropic glutamate receptor 3 (Homo sapiens) (UniProt Q14832). In words: Positive allosteric modulation of mGlu3 receptor (unknown origin) assessed as potentiation of glutamate-induced response by cell-based assay. The method, boiled down: as §1
A short description of series [11]: Ratio of drug level in brain to plasma of Sprague-Dawley rat at 0.2 mg/kg, iv after 0.25 hrs by LC-MS/MS analysis. The settings on record: read-out: BPR.
Series [12] is described as follows: Plasma concentration in Sprague-Dawley rat at 0.2 mg/kg, iv after 0.25 hrs by LC-MS/MS analysis.
Series [13] relates to Plasma. The experiment in a line: Drug metabolism in human plasma assessed as 5-chloro-2-(2-chloro-4-(3-methylfuran-2-carboxamido)phenylcarbamoyl)benzoic acid level at 10 uM after 4 hrs by mass spectrometry. The series is classed as ADME, cell-free.
The subject of series [14] is Plasma. In words: Drug metabolism in human plasma assessed as 4-chloro-2-(2-chloro-4-(3-methylfuran-2-carboxamido)phenylcarbamoyl)benzoic acid level at 10 uM after 4 hrs by mass spectrometry. The series is classed as ADME, cell-free.
Series [15] has as its target T1, Metabotropic glutamate receptor 1. In words: Positive allosteric modulation of human mGlu1 receptor in HEK293 cells assessed as potentiation of glutamate-induced calcium mobiliztion by Fluo-4AM dye based fluorescence analysis. The series is classed as functional, cell-based. To be noted: read-out: EC50.
Target sequence in this assay (Q13255 whole entry): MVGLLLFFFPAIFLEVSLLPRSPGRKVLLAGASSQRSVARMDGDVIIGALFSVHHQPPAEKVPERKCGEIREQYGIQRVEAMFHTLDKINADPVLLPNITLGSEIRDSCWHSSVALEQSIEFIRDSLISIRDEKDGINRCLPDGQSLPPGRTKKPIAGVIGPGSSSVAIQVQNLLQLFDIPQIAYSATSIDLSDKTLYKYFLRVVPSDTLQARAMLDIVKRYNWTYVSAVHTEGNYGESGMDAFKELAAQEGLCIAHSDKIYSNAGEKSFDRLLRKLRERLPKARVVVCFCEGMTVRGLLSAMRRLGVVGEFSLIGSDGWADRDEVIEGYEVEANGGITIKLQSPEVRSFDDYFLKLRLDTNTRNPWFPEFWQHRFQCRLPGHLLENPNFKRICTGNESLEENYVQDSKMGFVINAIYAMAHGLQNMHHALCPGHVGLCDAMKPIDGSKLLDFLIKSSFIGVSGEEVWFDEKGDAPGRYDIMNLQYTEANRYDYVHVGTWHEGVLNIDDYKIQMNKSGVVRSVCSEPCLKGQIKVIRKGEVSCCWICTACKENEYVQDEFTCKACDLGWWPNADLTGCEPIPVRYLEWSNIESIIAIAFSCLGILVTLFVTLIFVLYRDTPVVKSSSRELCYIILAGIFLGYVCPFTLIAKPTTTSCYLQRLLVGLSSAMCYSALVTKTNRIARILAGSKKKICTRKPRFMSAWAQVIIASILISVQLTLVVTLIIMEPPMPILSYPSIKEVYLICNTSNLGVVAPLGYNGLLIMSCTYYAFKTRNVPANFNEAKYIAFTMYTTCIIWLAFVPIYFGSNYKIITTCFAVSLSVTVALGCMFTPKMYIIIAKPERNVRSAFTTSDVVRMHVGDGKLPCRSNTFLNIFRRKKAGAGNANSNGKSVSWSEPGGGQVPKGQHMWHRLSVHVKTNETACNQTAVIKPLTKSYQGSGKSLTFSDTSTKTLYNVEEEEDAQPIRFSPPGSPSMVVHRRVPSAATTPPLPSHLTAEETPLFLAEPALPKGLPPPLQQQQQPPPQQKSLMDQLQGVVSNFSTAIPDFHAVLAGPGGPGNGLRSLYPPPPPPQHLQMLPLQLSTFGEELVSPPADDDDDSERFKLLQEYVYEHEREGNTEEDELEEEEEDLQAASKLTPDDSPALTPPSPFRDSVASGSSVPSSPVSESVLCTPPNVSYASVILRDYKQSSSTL
A short description of series [16]: Plasma clearance in Sprague-Dawley rat at 0.2 mg/kg, iv by LC-MS/MS analysis.
Another series has as its target T3, Cytochrome P450 1A2 (Homo sapiens, UniProt P05177).
T3 sequence (P05177 whole entry): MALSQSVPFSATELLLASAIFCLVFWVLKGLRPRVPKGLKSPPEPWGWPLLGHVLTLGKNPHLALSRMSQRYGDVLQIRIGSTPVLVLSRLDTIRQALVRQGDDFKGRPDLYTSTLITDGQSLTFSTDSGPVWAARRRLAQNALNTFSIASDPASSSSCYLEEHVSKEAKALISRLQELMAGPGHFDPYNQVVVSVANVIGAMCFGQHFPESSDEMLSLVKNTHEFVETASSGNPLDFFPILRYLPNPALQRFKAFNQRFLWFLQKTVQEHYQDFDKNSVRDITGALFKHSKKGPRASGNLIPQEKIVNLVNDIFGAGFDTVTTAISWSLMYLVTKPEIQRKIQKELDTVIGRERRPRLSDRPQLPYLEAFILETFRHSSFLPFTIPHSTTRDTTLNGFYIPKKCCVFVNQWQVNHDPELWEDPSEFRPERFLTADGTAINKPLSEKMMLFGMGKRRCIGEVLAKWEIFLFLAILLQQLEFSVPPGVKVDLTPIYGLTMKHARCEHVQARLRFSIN
In words: Inhibition of CYP1A2 in human liver microsomes by LC-MS/MS analysis. The series is classed as ADME.

The target of the next series is Cytochrome P450 3A4 (Homo sapiens, UniProt P08684). The experiment in a line: Inhibition of CYP3A4 in human liver microsomes by LC-MS/MS analysis. The series is classed as ADME.
The next series has as its system Brain. The experiment in a line: Drug concentration in C57BL/6 mouse brain at 100 mg/kg, ip administered as single dose. The format is ADME, organism-based. To be noted: in vivo, read-out: Drug uptake.
Series [17] deals with T1, Metabotropic glutamate receptor 1. In words: Positive allosteric modulation of human mGlu1 receptor in HEK293 cells assessed as potentiation of glutamate-induced calcium mobiliztion at 10 uM by Fluo-4AM dye based fluorescence analysis. The series is classed as functional, cell-based.
Target sequence in this assay (Q13255 19-1194 limits assumed): as the sequence (Q13255 19-1194 limits assumed) above
The subject of series [18] is Plasma. The experiment in a line: Metabolic stability in human plasma. The series is classed as ADME, cell-free. The method in brief:
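Compound incubated at 10 μM in rat or human plasma at 37 °C. Samples taken at 0 and 4 h were analysed by mass spectrometry for parent and metabolites.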

In series [19] the target is Metabotropic glutamate receptor 5 (Homo sapiens) (UniProt P41594). The experiment in a line: Positive allosteric modulation of mGlu5 receptor (unknown origin) assessed as potentiation of glutamate-induced response by cell-based assay. The method, boiled down:
as §1

Series [20] deals with Plasma. In words: Drug metabolism in rat plasma assessed as 5-chloro-2-(2-chloro-4-(3-methylfuran-2-carboxamido)phenylcarbamoyl)benzoic acid level at 10 uM after 4 hrs by mass spectrometry. The series is classed as ADME, cell-free.
The test system of series [21] is Mus musculus. The experiment in a line: Toxicity in C57BL/6 mouse assessed as seizure activity at 100 mg/kg, ip administered as single dose measured for 3 hrs. The settings on record: in vivo. The format is organism-based. The method, boiled down:
(§3)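 Male C57Bl/6 mice (25−30 g) dosed ip in 10% Tween 80 at 10 mL/kg: the mGlu5 ago-PAM at 1 or 3 mg/kg, the mGlu1 PAMs at 100 mg/kg. Behaviour was monitored continuously for 3 h and scored on a modified Racine scale (0−5).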

Series [22] addresses T1, Metabotropic glutamate receptor 1. The experiment in a line: Agonist activity at human mGlu1 receptor in HEK293 cells assessed as calcium mobilization at 10 uM by Fluo-4AM dye based fluorescence analysis. The format is functional, cell-based.
Target sequence in this assay (Q13255 19-1194 limits assumed): as above
The target in series [23] is Metabotropic glutamate receptor 8 (Homo sapiens) (UniProt O00222). In words: Positive allosteric modulation of mGlu8 receptor (unknown origin) assessed as potentiation of glutamate-induced response by cell-based assay. The method in brief:
as §1

For a further series, the target named is Cytochrome P450 2C9 (Homo sapiens, UniProt P11712). In words: Inhibition of CYP2C9 in human liver microsomes by LC-MS/MS analysis. The format is ADME.
Series [24] addresses Metabotropic glutamate receptor 6 (Homo sapiens) (UniProt O15303). The experiment in a line: Positive allosteric modulation of mGlu6 receptor (unknown origin) assessed as potentiation of glutamate-induced response by cell-based assay. The method in brief: as §1
Series [25] is described as follows: Intrinsic clearance in human liver microsomes at 1 uM by LC-MS/MS analysis. The format is ADME. The settings on record: read-out: CLH.
A short description of series [26]: Drug concentration in Sprague-Dawley rat brain at 0.2 mg/kg, iv after 0.25 hrs by LC-MS/MS analysis. To be noted: read-out: Drug uptake.
The subject of the next series is Rattus norvegicus. In words: Volume of distribution at steady state in Sprague-Dawley rat at 0.2 mg/kg, iv by LC-MS/MS analysis. To be noted: in vivo.
In series [27] the target is Metabotropic glutamate receptor 2 (Homo sapiens) (UniProt Q14416). In words: Positive allosteric modulation of mGlu2 receptor (unknown origin) assessed as potentiation of glutamate-induced response by cell-based assay. The method, boiled down: as §1
The target in a further series is Cytochrome P450 2D6 (Homo sapiens, UniProt P10635). In words: Inhibition of CYP2D6 in human liver microsomes by LC-MS/MS analysis. The series is classed as ADME.
The subject of series [28] is Plasma. The experiment in a line: Drug metabolism in rat plasma assessed as N-(4-amino-3-chlorophenyl)-3-methylfuran-2-carboxamide level at 10 uM after 4 hrs by mass spectrometry. The series is classed as ADME, cell-free.
Series [29] concerns Plasma. In words: Drug metabolism in rat plasma assessed as 4-chloro-2-(2-chloro-4-(3-methylfuran-2-carboxamido)phenylcarbamoyl)benzoic acid level at 10 uM after 4 hrs by mass spectrometry. The format is ADME, cell-free.
For series [30], the system named is Plasma. The experiment in a line: Drug metabolism in human plasma assessed as N-(4-amino-3-chlorophenyl)-3-methylfuran-2-carboxamide level at 10 uM after 4 hrs by mass spectrometry. The format is ADME, cell-free.
A further series deals with Hippocampus. The experiment in a line: Toxic epileptiform activity in C57BL/6 mouse CA3 region of hippocampus assessed as frequency of spike activity at 50 uM by electrophysiolgy method (reference value: 0.94 +/- 0.06 Hz). The format is toxicity, tissue-based. The method in brief:
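Mouse hippocampal slices with extracellular recording from the CA3 pyramidal cell body layer. Compound (10 μM) or DHPG (50 μM) was bath-applied, and the frequency of spontaneous spikes was compared with baseline. n = 6 per agent, paired t test.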

For series [31], the target named is T1, Metabotropic glutamate receptor 1. The experiment in a line: Negative allosteric modulation of human mGlu1 receptor in HEK293 cells assessed as potentiation of glutamate-induced calcium mobiliztion by Fluo-4AM dye based fluorescence analysis. The format is functional, cell-based.
Target sequence in this assay (Q13255 whole entry): as the sequence (Q13255 whole entry) above
Series [32] has as its system Mus musculus. The experiment in a line: Toxicity in C57BL/6 mouse assessed as seizure activity at 1 mg/kg, ip administered as single dose measured after 5 mins. The series is classed as organism-based. The settings on record: in vivo. The method, boiled down: as §3
Series [33] relates to Mus musculus. In words: Toxicity in C57BL/6 mouse assessed as seizure activity at 1 or 3 mg/kg, ip administered as single dose measured after 5 mins. The settings on record: in vivo.

Some results are limits rather than exact numbers.

The values that follow come from ChEMBL document CHEMBL3627606, “Development of Novel, CNS Penetrant Positive Allosteric Modulators for the Metabotropic Glutamate Receptor Subtype 1 (mGlu1), Based on an N-(3-Chloro-4-(1,3-dioxoisoindolin-2-yl)phenyl)-3-methylfuran-2-carboxamide Scaffold, That Potentiate Wild Type and Mutant mGlu1 Receptors Found in …” (J Med Chem, 2015).

T2 sequence (Q14833 whole entry): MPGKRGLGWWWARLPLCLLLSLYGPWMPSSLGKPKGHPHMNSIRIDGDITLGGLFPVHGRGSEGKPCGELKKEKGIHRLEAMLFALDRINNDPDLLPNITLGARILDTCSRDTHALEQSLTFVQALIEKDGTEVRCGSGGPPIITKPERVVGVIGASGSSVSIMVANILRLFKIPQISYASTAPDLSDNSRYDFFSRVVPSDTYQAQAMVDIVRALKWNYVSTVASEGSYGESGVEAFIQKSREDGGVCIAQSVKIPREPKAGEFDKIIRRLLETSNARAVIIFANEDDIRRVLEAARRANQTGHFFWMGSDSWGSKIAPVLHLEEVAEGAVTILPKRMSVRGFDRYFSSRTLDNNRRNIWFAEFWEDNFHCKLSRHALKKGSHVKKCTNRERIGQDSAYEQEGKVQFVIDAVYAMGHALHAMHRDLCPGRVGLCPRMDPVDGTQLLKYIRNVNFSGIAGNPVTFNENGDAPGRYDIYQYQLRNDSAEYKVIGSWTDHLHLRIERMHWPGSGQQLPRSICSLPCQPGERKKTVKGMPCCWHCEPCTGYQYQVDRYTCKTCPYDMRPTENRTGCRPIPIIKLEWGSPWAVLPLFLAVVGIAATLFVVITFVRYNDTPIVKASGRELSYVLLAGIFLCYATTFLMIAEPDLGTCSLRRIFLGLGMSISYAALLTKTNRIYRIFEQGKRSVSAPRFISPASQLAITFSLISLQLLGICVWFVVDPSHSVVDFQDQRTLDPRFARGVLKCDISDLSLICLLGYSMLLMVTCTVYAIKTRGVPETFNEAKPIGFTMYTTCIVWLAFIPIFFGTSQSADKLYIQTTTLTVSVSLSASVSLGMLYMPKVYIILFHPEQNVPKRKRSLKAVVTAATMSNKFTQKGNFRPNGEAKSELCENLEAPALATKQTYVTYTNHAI
Sequence of Metabotropic glutamate receptor 1 (Rattus norvegicus, UniProt P23385) (P23385 whole entry): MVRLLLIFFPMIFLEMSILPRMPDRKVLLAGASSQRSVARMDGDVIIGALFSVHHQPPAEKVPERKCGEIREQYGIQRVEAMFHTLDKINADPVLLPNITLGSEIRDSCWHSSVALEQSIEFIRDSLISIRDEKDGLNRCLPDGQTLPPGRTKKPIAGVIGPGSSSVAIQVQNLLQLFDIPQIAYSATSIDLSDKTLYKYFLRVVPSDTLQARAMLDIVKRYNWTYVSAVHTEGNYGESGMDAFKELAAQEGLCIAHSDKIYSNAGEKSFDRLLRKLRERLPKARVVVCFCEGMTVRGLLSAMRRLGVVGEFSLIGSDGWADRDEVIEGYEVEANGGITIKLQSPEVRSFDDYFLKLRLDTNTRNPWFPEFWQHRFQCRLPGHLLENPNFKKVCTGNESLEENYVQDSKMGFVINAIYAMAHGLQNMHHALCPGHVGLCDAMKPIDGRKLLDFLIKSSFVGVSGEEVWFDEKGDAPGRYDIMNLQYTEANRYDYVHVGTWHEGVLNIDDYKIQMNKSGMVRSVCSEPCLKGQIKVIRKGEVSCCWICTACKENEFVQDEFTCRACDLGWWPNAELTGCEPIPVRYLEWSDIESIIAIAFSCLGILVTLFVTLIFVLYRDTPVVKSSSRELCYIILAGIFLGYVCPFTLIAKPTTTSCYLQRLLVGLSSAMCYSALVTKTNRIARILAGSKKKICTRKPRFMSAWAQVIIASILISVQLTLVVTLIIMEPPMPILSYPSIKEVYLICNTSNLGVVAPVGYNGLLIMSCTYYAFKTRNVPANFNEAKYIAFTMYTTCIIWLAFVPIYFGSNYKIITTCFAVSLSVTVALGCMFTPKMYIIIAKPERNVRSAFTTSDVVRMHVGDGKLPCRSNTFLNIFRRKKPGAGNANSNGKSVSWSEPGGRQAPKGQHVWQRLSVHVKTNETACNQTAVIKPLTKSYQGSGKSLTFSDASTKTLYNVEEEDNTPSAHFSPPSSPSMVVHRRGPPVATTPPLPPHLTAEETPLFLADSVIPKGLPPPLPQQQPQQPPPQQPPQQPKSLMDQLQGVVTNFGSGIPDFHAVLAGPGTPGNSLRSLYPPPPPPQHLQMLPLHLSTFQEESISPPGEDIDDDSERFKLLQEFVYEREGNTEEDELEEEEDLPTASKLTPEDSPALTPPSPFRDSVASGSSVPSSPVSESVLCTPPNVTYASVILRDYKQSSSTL
Sequence of Cytochrome P450 3A4 (P08684 whole entry): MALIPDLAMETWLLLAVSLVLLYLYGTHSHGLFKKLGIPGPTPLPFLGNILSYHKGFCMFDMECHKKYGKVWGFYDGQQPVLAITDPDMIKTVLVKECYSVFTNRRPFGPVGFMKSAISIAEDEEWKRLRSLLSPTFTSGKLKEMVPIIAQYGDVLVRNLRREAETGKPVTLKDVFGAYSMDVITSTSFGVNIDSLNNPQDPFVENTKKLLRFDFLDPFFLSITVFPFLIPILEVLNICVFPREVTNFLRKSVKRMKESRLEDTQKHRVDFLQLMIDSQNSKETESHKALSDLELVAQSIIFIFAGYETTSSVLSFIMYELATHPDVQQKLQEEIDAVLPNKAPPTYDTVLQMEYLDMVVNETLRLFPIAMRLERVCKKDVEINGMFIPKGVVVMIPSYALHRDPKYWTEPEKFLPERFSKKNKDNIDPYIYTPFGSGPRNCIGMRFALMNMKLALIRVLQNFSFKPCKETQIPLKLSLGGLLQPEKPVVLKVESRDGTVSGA

In the case of `Cc1ccoc1C(=O)Nc1ccc(N2C(=O)c3ccc(Cl)cc3C2=O)c(Cl)c1`, the half-life in [1] amounted to 91.1 min. The fold change (FC) in [2] turned out to be 2; in [10], 2; in series [17] it was 8.3; in series [19], 2; in [23], 2; in [24], 2. For the same molecule, the fold change (FC) in [27] stood at 2. In addition, the EC50 was 113 nM in series [3], 2250 nM in [6] (read-out: EC50), 2290 nM in series [6] (read-out: pEC50 (converted)) and 80.9 nM in [15]. Further, the %max in series [4] came to 107%; in series [5] it was 94%; in series [8], 89%. The molecule also showed an MRT in series [7] of 53.5 min. The Stability result with Plasma [9] and in the series on Plasma [18] was “Unstable” each time. Besides, the Kp at 0.25 h in [11] worked out at 0.63. Further, the concentration at 0.25 h was 173 ng/mL in series [12] and 108 ng/mL in series [26]. The Drug metabolism entry with Plasma [13], with Plasma [14], in the series on Plasma [20], in the series on Plasma [28], with Plasma [29] and in the series with Plasma [30] was “metabolite_detected” each time. This molecule also displayed a clearance in [16] of 33 mL/min/kg. The IC50 on Cytochrome P450 1A2, against Cytochrome P450 3A4, on Cytochrome P450 2C9 and on Cytochrome P450 2D6 was more than 30 µM in each case. Moreover, the concentration with Brain amounted to 1400 nM. Also, the Activity result is “Non-toxic” with Mus musculus [21] and less than 20% in series [22]. Also, the CLint scaled at 1 µM in series [25] was found to be 2.9 mL/min/kg. In the series on Rattus norvegicus, this molecule came in with a Vdss of 1.76 L/kg.
Consider `N[C@H](C(=O)O)c1cc(O)cc(O)c1`, for which the Activity in the series on Hippocampus was 13.8 Hz.
Take `CC1(C)C2C(=O)N(c3ccc(NC(=O)c4ccccn4)cc3Cl)C(=O)C21` (stereo unspecified): the IC50 in series [31] stood at 140 nM.
On to `C[C@@H](NC(=O)c1ccc(C#Cc2cccc(F)c2)cn1)C(C)(C)O`, for which the Activity result in the series with Mus musculus [32] and in the series with Mus musculus [33] was “Toxic” in each case.
